Results: ChEMBL document CHEMBL4028856, “Discovery of Small Molecules Targeting the Synergy of Cardiac Transcription Factors GATA4 and NKX2-5” (J Med Chem, 2017)
Active and inactive are the calls of the source. No cut-off for these calls is given here.

Assays:
[1] = molecular target: T1, GATA4/NKX2-5 (Mus musculus) (UniProt Q08369+P42582); conditions: 10 uM
[2] = molecular target: Homeobox protein Nkx-2.5 (Mus musculus) (UniProt P42582); assay: Inhibition of binding of mouse NKX2-5 to [32P]-double stranded oligonucleotide expressed in African green monkey COS-1 cells at 50 uM preincubated for 10 mins followed by [32P]-double stranded oligonucleotide addition measured after 20 mins by EMSA method; assay type: cell-based
How it was run: (§1)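 Nuclear extracts from COS-1 cells transfected with pMT2-GATA4 or pMT2-NKX2-5 (harvested 48 h) preincubated 10 min with 50 μM compound, then 20 min with 32P-labeled GATA4- or NKX2-5-site probe; native 5% PAGE, phosphorimager quantitation; antibody supershift controls; mean ± SD, n = 3–5.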

[3] = molecular target: Transcription factor GATA-4 (Mus musculus) (UniProt Q08369); assay: Inhibition of binding of mouse GATA4 to [32P]-double stranded oligonucleotide expressed in African green monkey COS-1 cells at 50 uM preincubated for 10 mins followed by [32P]-double stranded oligonucleotide addition measured after 20 mins by EMSA method; assay type: cell-based
How it was run: as §1

[4] = molecular target: GATA4/NKX2-5 (Mus musculus, UniProt P42582+Q08369); assay: Inhibition of mouse GATA4/NKX2-5 transcriptional synergy expressed in African green monkey COS-1 cells measured after 30 hrs by dual luciferase reporter gene assay; assay type: cell-based
How it was run: (§2)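 COS-1 cells co-transfected (Fugene 6, DNA:reagent 1:3) with p3xNKE-luc, Renilla pRL-TKd238 control, and pMT2-GATA4, pMT2-NKX2-5, both, or empty pMT2; DNA balanced with pMT2. Compounds added 6 h post-transfection in 0.1% DMSO, medium renewed at 24 h, lysis at 30 h. Dual-luciferase read-out, firefly/Renilla normalized to vehicle; duplicate wells.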

[5] = Drug level in embryoid body differentiation medium treated with N-[4-(Diethylamino)phenyl]-5-methyl-3-phenylisoxazole-4-carboxamide at 3 to 5 uM measured after 10 days by HPLC/MS method
How it was run: (§3)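 Mouse embryonic stem cells exposed 5 and 10 days to 3 or 5 μM, with DMSO and EB differentiation medium blanks. Medium extracted with chloroform; cells pelleted, saline-washed twice, sonicated in chloroform. UPLC-ESI(+)-QTOF/MS, BEH C18, 0.1% formic acid water/acetonitrile gradient 7–80% B over 5 min, 0.6 mL/min, 40 °C.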

[6] = Drug level in mouse embryonic stem cells treated with N-[4-(Diethylamino)phenyl]-5-methyl-3-phenylisoxazole-4-carboxamide at 3 to 5 uM measured after 10 days by HPLC/MS method; assay type: ADME, cell-based; conditions: embryonic stem cell, 240 h
How it was run: as §3

[7] = molecular target: Fibroblast growth factor receptor 3 (Homo sapiens) (UniProt P22607); assay: Inhibiton of human FGFR3 at 30 uM
How it was run: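 48-kinase profiling panel; compounds tested at 30 μM in duplicate.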

[8] = molecular target: T1, GATA4/NKX2-5 (Mus musculus); assay: Inhibition of mouse GATA4/NKX2-5 transcriptional synergy expressed in African green monkey COS-1 cells at 50 uM measured after 30 hrs by dual luciferase reporter gene assay; assay type: cell-based
How it was run: as §2

[9] = Induction of necrosis in endothelin-1 induced neonatal rat ventricular cardiomyocytes assessed as release of adenylate kinase at 50 uM measured after 24 hrs by bioluminescence assay; assay type: cell-based; conditions: cardiac muscle cell
How it was run: (§4)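 Neonatal rat cardiomyocytes treated 24 h at 50 μM; adenylate kinase released into medium measured by ToxiLight bioluminescence on a luminometer; relative to vehicle, mean ± SD, n = 3.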

[10] = Induction of necrosis in neonatal rat ventricular cardiomyocytes assessed as release of adenylate kinase at 50 uM measured after 24 hrs by bioluminescence assay; assay type: cell-based; conditions: cardiac muscle cell
How it was run: as §4

[11] = Induction of apoptosis in endothelin-1 induced neonatal rat ventricular cardiomyocytes at 50 uM measured after 24 hrs by TUNEL assay; assay type: cell-based; conditions: cardiac muscle cell
How it was run: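 Neonatal rat cardiomyocytes on 8-well chamber slides treated 24 h at 50 μM; apoptotic cells detected by TUNEL with peroxidase in situ kit.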

[12] = molecular target: Transcription factor GATA-4 (Mus musculus) (UniProt Q08369); assay: Inhibition of mouse GATA4-driven transactivation of luciferase reporter construct containing BNP minimal promoter with tandem GATA-site on -90 bp expressed in African green monkey COS-1 cells after 30 hrs by luminometer; assay type: cell-based
How it was run: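 COS-1 cells co-transfected with firefly luciferase driven by BNP minimal or −90 bp BNP promoter, Renilla pRL-TKd238, and pMT2-GATA4 or empty pMT2. Compounds added 6 h post-transfection in 0.1% DMSO, refreshed with medium at 24 h; lysis at 30 h; dual-luciferase, firefly/Renilla normalized to vehicle; triplicate wells.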

[13] = molecular target: Homeobox protein Nkx-2.5 (Rattus norvegicus) (UniProt O35767); assay: Inhibition of binding of NKX2-5 to [32P]-double stranded oligonucleotide in neonatal rat ventricular cardiomyocytes at 50 uM measured after 24 hrs by EMSA method
How it was run: (§5)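 Neonatal rat cardiomyocytes treated 24 h with 50 μM; nuclear extracts incubated 20 min with [α-32P]dCTP Klenow-labeled GATA4- or NKX2-5-site oligonucleotide in HEPES/NaCl/KCl/MgCl2 buffer with poly(dI-dC); 5% native PAGE, phosphorimager; supershift with anti-GATA4/NKX2-5; relative to vehicle, mean ± SD, n = 3–5.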

[14] = molecular target: Transcription factor GATA-4 (Rattus norvegicus) (UniProt P46152); assay: Inhibition of binding of GATA4 to [32P]-double stranded oligonucleotide in neonatal rat ventricular cardiomyocytes at 50 uM measured after 24 hrs by EMSA method
How it was run: as §5

[15] = molecular target: T2, GATA4/NKX2-5 (Rattus norvegicus) (UniProt P46152+O35767); assay: Activation of GATA4/NKX2-5 interaction in neonatal rat ventricular cardiomyocytes assessed as increase in basal mRNA level of ANP at 100 uM after 24 hrs by real-time PCR analysis relative to control
How it was run: (§6)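 Neonatal rat ventricular myocytes (2–4-day-old Sprague-Dawley or Wistar), preplated, seeded on 6-well plates, moved to complete serum-free medium next day and cultured 24 h. Compounds (10–100 μM) added 1 h before 100 nM endothelin-1 or none; ANP and BNP mRNA quantified by RT-PCR at 24 h, normalized to 18S RNA, relative to vehicle; mean ± SD, n = 3–6.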

[16] = molecular target: T2, GATA4/NKX2-5 (Rattus norvegicus); assay: Activation of GATA4/NKX2-5 interaction in neonatal rat ventricular cardiomyocytes assessed as increase in basal mRNA level of BNP at 100 uM after 24 hrs by real-time PCR analysis relative to control
How it was run: as §6

[17] = Induction of aggregation of compound at 3 to 30 uM by nephalometric method
[18] = Induction of aggregation of compounds at 100 uM by nephalometric method

Chain of GATA4/NKX2-5 (Q08369 whole entry): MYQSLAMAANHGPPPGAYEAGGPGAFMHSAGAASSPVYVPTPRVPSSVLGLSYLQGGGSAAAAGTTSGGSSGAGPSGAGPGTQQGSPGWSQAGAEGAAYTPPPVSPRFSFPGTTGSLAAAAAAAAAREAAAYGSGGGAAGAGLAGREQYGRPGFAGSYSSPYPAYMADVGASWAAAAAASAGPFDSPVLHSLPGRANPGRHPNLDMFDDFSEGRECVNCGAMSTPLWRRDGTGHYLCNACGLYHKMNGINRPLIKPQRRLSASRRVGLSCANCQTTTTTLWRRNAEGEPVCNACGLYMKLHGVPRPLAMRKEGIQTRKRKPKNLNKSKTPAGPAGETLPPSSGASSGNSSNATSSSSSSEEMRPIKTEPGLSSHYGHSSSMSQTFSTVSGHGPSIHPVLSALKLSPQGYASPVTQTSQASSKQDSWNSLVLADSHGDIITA
Chain of GATA4/NKX2-5 (P42582 whole entry): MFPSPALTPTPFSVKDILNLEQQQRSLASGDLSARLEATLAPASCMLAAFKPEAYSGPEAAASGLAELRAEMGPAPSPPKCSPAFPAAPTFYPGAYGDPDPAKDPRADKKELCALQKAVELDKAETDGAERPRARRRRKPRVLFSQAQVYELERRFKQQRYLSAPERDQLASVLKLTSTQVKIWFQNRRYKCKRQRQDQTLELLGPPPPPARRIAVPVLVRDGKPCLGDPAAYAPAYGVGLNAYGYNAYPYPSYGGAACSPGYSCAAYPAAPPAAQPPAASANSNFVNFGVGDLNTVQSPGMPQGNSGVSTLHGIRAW
Chain of Transcription factor GATA-4 (Mus musculus) (Q08369 whole entry): as the sequence (Q08369 whole entry) above
Chain of Homeobox protein Nkx-2.5 (Mus musculus) (P42582 whole entry): as the sequence (P42582 whole entry) above
Chain of Transcription factor GATA-4 (Rattus norvegicus) (P46152 whole entry): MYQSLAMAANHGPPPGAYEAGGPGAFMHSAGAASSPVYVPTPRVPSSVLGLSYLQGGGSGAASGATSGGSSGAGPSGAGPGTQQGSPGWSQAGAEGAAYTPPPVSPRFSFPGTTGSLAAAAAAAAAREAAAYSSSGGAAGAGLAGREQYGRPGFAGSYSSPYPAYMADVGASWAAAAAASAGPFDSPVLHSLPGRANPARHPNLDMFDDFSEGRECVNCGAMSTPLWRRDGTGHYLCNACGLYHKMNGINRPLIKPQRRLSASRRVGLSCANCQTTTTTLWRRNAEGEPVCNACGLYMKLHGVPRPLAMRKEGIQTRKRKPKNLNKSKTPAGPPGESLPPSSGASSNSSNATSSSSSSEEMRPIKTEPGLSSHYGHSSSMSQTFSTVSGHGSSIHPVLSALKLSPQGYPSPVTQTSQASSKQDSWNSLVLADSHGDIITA
Chain of Homeobox protein Nkx-2.5 (Rattus norvegicus) (O35767 whole entry): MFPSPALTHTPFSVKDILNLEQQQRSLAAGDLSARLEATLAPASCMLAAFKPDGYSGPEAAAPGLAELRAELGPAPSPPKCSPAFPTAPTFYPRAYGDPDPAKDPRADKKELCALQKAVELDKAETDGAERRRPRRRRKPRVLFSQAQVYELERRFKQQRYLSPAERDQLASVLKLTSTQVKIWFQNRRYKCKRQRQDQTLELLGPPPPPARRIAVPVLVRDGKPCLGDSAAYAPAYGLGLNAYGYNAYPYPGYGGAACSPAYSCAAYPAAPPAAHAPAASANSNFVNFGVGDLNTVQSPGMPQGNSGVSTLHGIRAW
Chain of Fibroblast growth factor receptor 3 (Homo sapiens) (P22607 23-806 limits assumed): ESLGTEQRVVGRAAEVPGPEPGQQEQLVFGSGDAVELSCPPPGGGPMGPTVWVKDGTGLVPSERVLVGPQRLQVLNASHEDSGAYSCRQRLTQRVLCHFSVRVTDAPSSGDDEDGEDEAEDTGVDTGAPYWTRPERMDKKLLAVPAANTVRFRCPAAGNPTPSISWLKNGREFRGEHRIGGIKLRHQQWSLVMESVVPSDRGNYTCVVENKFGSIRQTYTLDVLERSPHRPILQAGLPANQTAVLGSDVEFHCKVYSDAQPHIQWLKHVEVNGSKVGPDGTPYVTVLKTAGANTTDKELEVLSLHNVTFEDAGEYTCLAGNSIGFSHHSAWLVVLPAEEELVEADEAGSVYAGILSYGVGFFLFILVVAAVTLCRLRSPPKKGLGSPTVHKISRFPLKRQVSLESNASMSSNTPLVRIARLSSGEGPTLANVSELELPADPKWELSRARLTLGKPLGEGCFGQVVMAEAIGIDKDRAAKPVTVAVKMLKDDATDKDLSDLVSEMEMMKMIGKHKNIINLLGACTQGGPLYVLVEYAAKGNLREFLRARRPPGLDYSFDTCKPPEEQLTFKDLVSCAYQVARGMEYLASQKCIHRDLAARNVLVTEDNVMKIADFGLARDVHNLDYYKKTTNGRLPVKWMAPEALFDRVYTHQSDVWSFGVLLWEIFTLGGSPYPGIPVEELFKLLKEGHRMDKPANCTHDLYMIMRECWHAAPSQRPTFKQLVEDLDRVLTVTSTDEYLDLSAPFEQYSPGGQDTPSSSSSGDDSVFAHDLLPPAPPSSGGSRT

Compound	inhibition [1]	inhibition [2]	inhibition [3]	IC50 [4] [µM]	Drug metabolism [5]	Drug metabolism [6]	inhibition [7] [%]	inhibition [8]	Activity [9]	Activity [10]	Activity [11]	inhibition [12]	inhibition [13] [%]	inhibition [14] [%]	fold change (FC) [15]	fold change (FC) [16]	Activity [17]	Activity [18]
CC(C)COC(=O)c1ccc(NC(=O)c2ccncc2)cc1	Active	inactive	Active	5														
CCNc1ccc(NC(=O)c2c(-c3ccccc3)noc2C)cc1				> 50	Metabolite detected	Metabolite_Detected												
CCCOc1ccc(/C=N/n2c(S)nnc2-c2ccncc2)cc1		Active	inactive	10			55	Active	Non-Toxic	Non-Toxic	Non-Toxic	Active	29	37	8.6	4.9	inactive	Active
